Converted amounts (≈) assume the structure as drawn.
Legend:
[1] = Cytotoxicity against mouse P815 cells assessed as growth inhibition after 96 hrs; type: cell-based; settings: read-out: ID50
How it was run: (§1)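 Mouse leukemic lines grown in McCoy's medium with 15% fetal calf serum, starting at 40 000–60 000 cells/mL. Nucleoside added from a 50-fold concentrate; triplicate loosely capped tubes held at 37 °C in 5% CO2 for 96 h, controls reaching ~10^6 cells/mL. Cells counted electronically; percent growth inhibition calculated and the concentration for 50% inhibition reported.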

Human alphaherpesvirus 1 [2] = experiment: Antiviral activity against HSV1 2931 infected in African green monkey Vero cells assessed as inhibition of virus replication at 1 ug/ml after 24 hrs relative to control; type: functional; settings: Human alphaherpesvirus 1, 2931, Vero
How it was run: (§2)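 Vero monolayers infected with HSV-1 strain 2931 at about 1 PFU/cell, adsorbed 2 h, then overlaid with maintenance medium containing drug. Supernatants harvested 24 h later and titered on Vero monolayers.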

Human alphaherpesvirus 1 [3] = experiment: Antiviral activity against HSV1 2931 infected in African green monkey Vero cells assessed as inhibition of virus replication at 10 ug/ml after 24 hrs relative to control; type: functional; settings: Human alphaherpesvirus 1, 2931, Vero; how it was run: as §2
Human alphaherpesvirus 1 [4] = experiment: Antiviral activity against HSV1 2931 infected in African green monkey Vero cells assessed as inhibition of virus replication at 100 ug/ml after 24 hrs relative to control; type: functional; settings: Human alphaherpesvirus 1, 2931, Vero; how it was run: as §2
[5] = Cytotoxicity against mouse L5178Y cells assessed as growth inhibition after 96 hrs; type: cell-based; settings: read-out: ID50; how it was run: as §1
Human alphaherpesvirus 1 [6] = experiment: Antiviral activity against HSV1 2931 infected in African green monkey Vero cells assessed as inhibition of virus replication at 0.01 ug/ml after 24 hrs relative to control; type: functional; settings: Human alphaherpesvirus 1, 2931, Vero; how it was run: as §2
Human alphaherpesvirus 1 [7] = experiment: Antiviral activity against HSV1 2931 infected in African green monkey Vero cells assessed as inhibition of virus replication at 0.1 ug/ml after 24 hrs relative to control; type: functional; settings: Human alphaherpesvirus 1, 2931, Vero; how it was run: as §2
Human alphaherpesvirus 1 [8] = experiment: Potency index, ratio of compound activity to vidarabine activity against HSV1 2931; type: functional

| Compound | GI50 at 96 h [1] [µg/mL] | inhibition at 1 µg/mL (Human alphaherpesvirus 1 [2]) [%] | inhibition at 10 µg/mL (Human alphaherpesvirus 1 [3]) [%] | inhibition at 100 µg/mL (Human alphaherpesvirus 1 [4]) [%] | GI50 at 96 h [5] [µg/mL] | inhibition at 0.01 µg/mL (Human alphaherpesvirus 1 [6]) [%] | inhibition at 0.1 µg/mL (Human alphaherpesvirus 1 [7]) [%] | Ratio (Human alphaherpesvirus 1 [8]) |
| --- | --- | --- | --- | --- | --- | --- | --- | --- |
| Cc1cn([C@@H]2O[C@H](CO)[C@@H](O)[C@@H]2O)c(=O)[nH]c1=O | 13 (≈ 50.3 µM) | > 90 | 100 | 100 | > 100 | < 90 | < 90 |  |
| O=c1[nH]c(=O)n([C@@H]2O[C@H](CO)[C@@H](O)[C@@H]2F)cc1F | 0.7 (≈ 2.65 µM) | > 100 | 100 |  | 1 (≈ 3.79 µM) | < 90 | > 99 |  |
| Nc1ccn([C@@H]2O[C@H](CO)[C@@H](O)[C@@H]2F)c(=O)n1 | 0.05 (≈ 0.204 µM) | > 90 | > 99.9 | > 100 | 0.05 (≈ 0.204 µM) | < 90 | > 90 |  |
| Cc1cn([C@@H]2O[C@H](CO)[C@@H](O)[C@@H]2F)c(=O)[nH]c1=O [5-METHYL-2'-FLUOROARAURACIL] | 1.9 (≈ 7.3 µM) | > 99.9 | 100 |  | 1.6 (≈ 6.15 µM) | < 90 | > 90 |  |
| Nc1nc(=O)n([C@@H]2O[C@H](CO)[C@@H](O)[C@@H]2F)cc1Cl | 1 (≈ 3.58 µM) | < 90 | > 99.9 |  | 1.4 (≈ 5.01 µM) | < 90 | < 90 |  |
| Nc1nc(=O)n([C@@H]2O[C@H](CO)[C@@H](O)[C@@H]2F)cc1Br | > 10 | > 99 | 100 |  | 10 (≈ 30.9 µM) | < 90 | > 90 |  |
| Nc1ccn([C@@H]2O[C@H](CO)[C@@H](O)[C@@H]2O)c(=O)n1 [CYTARABINE] | 0.02 (≈ 0.0822 µM) | > 90 | > 100 | > 100 | 0.02 (≈ 0.0822 µM) | < 90 | < 90 |  |
| Nc1nc(=O)n([C@@H]2O[C@H](CO)[C@@H](O)[C@@H]2O)cc1I | 0.08 (≈ 0.217 µM) | > 90 | > 100 |  | 0.2 (≈ 0.542 µM) | < 90 | < 90 |  |
| Nc1nc(=O)n([C@@H]2O[C@H](CO)[C@@H](O)[C@@H]2F)cc1F | 0.4 (≈ 1.52 µM) | > 99 | > 99.9 |  | 0.5 (≈ 1.9 µM) | < 90 | > 90 |  |
| O=c1[nH]c(=O)n([C@@H]2O[C@H](CO)[C@@H](O)[C@@H]2F)cc1I [FIALURIDINE] | 0.8 (≈ 2.15 µM) | > 99.9 | > 100 |  | 0.9 (≈ 2.42 µM) | < 90 | > 90 |  |
| O=c1[nH]c(=O)n([C@@H]2O[C@H](CO)[C@@H](O)[C@@H]2F)cc1Cl | 3.4 (≈ 12.1 µM) | < 90 | > 100 |  | 1.4 (≈ 4.99 µM) | < 90 | < 90 |  |
| O=c1[nH]c(=O)n([C@H]2C[C@H](O)[C@@H](CO)O2)cc1I [IDOXURIDINE] | 0.9 (≈ 2.54 µM) | < 90 | > 90 | 100 | 4.2 (≈ 11.9 µM) | < 90 | < 90 |  |
| O=c1[nH]c(=O)n([C@@H]2O[C@H](CO)[C@@H](O)[C@@H]2F)cc1Br | 1.6 (≈ 4.92 µM) | > 99 | > 100 |  | 0.9 (≈ 2.77 µM) | < 90 | < 90 |  |
| O=c1[nH]c(=O)n([C@@H]2O[C@H](CO)[C@@H](O)[C@@H]2O)cc1I | 16 (≈ 43.2 µM) | < 90 | > 90 | > 100 | 30 (≈ 81.1 µM) | < 90 | < 90 |  |
| Nc1nc(=O)n([C@H]2C[C@H](O)[C@@H](CO)O2)cc1I [IBACITABINE] | > 100 | > 90 | > 99.9 |  | > 100 | < 90 | < 90 |  |
| O=c1ccn([C@@H]2O[C@H](CO)[C@@H](O)[C@@H]2F)c(=O)[nH]1 | > 10 | > 99 | > 99 |  | > 10 | < 90 | < 90 |  |
| Cl.Nc1nc(=O)n([C@@H]2O[C@H](CO)[C@@H](O)[C@@H]2F)cc1I | 14 | > 100 | 100 | 100 | 48 | > 90 | > 99 | 1000 |
